Reference: ChEMBL document CHEMBL5357044, “Discovery of a dual-acting inhibitor of interleukin-1β and STATs for the treatment of inflammatory bowel disease” (RSC Med Chem, 2024)
Active and inactive are the calls of the source.

What was measured:
[1] = biological target: NACHT, LRR and PYD domains-containing protein 3 (Mus musculus) (UniProt Q8R4B8); assay: Inhibition of NLRP3 inflammasome activation in mouse J774.A1 cells assessed as reduction in caspase-1 p20 subunits release at 50 to 200 nM pretreated for 1 hr followed by nigericin treatment for 1 hr by Western blot analysis; assay type: cell-based; conditions: dose 50-200 nM, time 2.0 hrs
Procedure, shortened: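 J774A.1 cells, LPS 1 μg mL−1 for 5 h, compound exposure, nigericin 10 μM 1 h. RIPA lysis with protease inhibitor and BCA quantitation, then SDS-PAGE/PVDF. Blocked 5% milk, primary antibodies overnight at 4 °C, HRP secondaries, ECL detection.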

[2] = biological target: NACHT, LRR and PYD domains-containing protein 3 (Mus musculus) (UniProt Q8R4B8); assay: Inhibition of NLRP3 inflammasome activation in mouse BMDM cells assessed as reduction in LPS-stimulated ASC specks formation at 50 to 200 nM pretreated for 1 hr followed by nigericin treatment for 30 mins by immunofluorescence analysis; assay type: cell-based; conditions: dose 50-200 nM, time 1.5 hrs
Procedure, shortened: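 BMDMs primed with LPS 1.5 μg mL−1 for 3 h at 37 °C, compound for 1 h, nigericin 10 μM for 30 min. Fixed in 4% paraformaldehyde and permeabilized with 1% Triton X-100. Blocked in 1% BSA, primary antibody overnight at 4 °C, rhodamine secondary plus DAPI. ASC specks counted by fluorescence microscopy.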

[3] = biological target: Nlrp3/Pycard (Mus musculus) (UniProt Q8R4B8+Q9EPB4); assay: Inhibition of NLRP3-ASC interaction in LPS-treated mouse J774.A1 cells at 50 to 200 nM pretreated for 1 hr followed by nigericin treatment for 1 hr by Co-IP assay; assay type: cell-based; conditions: dose 50-200 nM, time 2.0 hrs
Procedure, shortened: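 Primed/treated J774A.1 cells (LPS 1 μg mL−1 5 h, compound, nigericin 10 μM 1 h) lysed on ice 30 min. Precleared with Protein A/G agarose overnight at 4 °C, then primary antibody (IgG control) overnight at 4 °C. Protein A/G added 6 h, beads washed five times with D-PBS, boiled in SDS buffer and western blotted.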

[4] = biological target: NACHT, LRR and PYD domains-containing protein 3 (Mus musculus) (UniProt Q8R4B8); assay: Inhibition of NLRP3 inflammasome activation in mouse BMDM cells assessed as reduction in LPS-stimulated IL-1beta level at 50 to 200 nM pretreated for 1 hr followed by nigericin treatment for 30 mins by ELISA; assay type: cell-based; conditions: dose 50-200 nM, time 1.5 hrs
Procedure, shortened: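 Bone-marrow macrophages in RPMI 1640/10% FBS/M-CSF. LPS priming at 0.5 μg mL−1 for 3 h, compound 1 h. NLRP3 then triggered by nigericin 10 μM for 0.5 h or imiquimod 900 μM for 2 h. Supernatant IL-1β by ELISA.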

[5] = test system: Colon; assay: Anti-colitis activity against DSS-induced ulcerative colitis mouse model assessed as decrease in infiltration of inflammatory cells in colon tissue at 0.2 to 0.6 mg/kg, ip treated every 72 hrs for 9 days by H and E staining based analysis; assay type: functional, organism-based; conditions: dose 0.2-0.6 mg/kg, time 9.0 day
Procedure, shortened: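 Colons were taken on day 9 from 2.5% DSS-fed mice (DSS days 1–7). Dosing was i.p. 0.2 or 0.6 mg kg−1 in 50% PEG300 on days 2, 5, 8. H&E-stained sections imaged at ×20 and scored for inflammatory infiltration, goblet cell depletion and crypt loss.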

NACHT, LRR and PYD domains-containing protein 3 (Mus musculus), sequence (Q8R4B8 whole entry, the tested form may be a part): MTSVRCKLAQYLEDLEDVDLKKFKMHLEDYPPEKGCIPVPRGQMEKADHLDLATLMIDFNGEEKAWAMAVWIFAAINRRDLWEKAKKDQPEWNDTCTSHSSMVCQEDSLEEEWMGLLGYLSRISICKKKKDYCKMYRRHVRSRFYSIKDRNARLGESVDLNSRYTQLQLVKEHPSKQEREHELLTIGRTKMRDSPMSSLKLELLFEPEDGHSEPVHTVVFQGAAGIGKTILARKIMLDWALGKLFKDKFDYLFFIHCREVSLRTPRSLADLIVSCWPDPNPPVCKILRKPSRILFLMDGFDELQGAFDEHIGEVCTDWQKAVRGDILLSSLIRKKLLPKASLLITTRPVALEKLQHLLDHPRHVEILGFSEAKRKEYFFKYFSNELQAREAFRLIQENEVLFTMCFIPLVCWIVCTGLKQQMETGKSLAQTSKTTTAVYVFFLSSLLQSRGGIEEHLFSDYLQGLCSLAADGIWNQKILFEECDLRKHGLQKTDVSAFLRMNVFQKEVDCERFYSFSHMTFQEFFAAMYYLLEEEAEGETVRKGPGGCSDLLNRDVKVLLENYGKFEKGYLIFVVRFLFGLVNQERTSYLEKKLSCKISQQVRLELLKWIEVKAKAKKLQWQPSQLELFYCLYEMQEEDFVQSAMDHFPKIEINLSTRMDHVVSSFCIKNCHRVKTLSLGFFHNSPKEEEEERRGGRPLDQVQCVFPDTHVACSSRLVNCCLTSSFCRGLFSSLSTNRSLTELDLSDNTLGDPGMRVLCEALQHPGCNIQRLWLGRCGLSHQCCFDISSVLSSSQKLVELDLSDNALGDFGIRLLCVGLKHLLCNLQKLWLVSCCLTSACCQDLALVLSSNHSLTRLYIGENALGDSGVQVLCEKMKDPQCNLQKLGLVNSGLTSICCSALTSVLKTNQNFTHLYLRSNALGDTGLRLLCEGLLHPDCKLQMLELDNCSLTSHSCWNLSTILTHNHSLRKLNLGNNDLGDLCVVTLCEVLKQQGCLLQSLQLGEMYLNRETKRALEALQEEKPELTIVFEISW
Nlrp3/Pycard (Mus musculus), sequence (Q8R4B8 whole entry, looked up): as the sequence (Q8R4B8 whole entry, the tested form may be a part) above
Nlrp3/Pycard (Mus musculus), sequence (Q9EPB4 whole entry, looked up): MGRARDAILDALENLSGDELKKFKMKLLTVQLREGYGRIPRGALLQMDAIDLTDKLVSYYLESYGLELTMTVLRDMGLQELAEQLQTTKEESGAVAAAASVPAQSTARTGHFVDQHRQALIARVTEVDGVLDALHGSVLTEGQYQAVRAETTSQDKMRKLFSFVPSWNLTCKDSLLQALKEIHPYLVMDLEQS

Cc1cc(/C=C/C(=O)c2ccc(C(=O)N[C@@H](Cc3ccccc3)C(=O)N[C@@H](CC(C)C)B(O)O)cc2)cc(C)c1O
active: inhibition [1] | inhibition [2] | inhibition [3] | inhibition [4] | Activity [5]
